According to ChEMBL document CHEMBL1142431, “Benzodioxoles: novel cannabinoid-1 receptor inverse agonists for the treatment of obesity” (J Med Chem, 2008):
Active and inactive are the calls of the source. The calls are words filed in the database; no cut-off is given here.

Legend:
[1] = molecular target: T1, Cannabinoid receptor 1 (Homo sapiens, UniProt P21554); test: biochemical; assay type: cell-based, HEK293
[2] = molecular target: T1, Cannabinoid receptor 1; test: Activity at human CB1R expressed in HEK293 cells assessed as intracellular cAMP level; assay type: functional, cell-based
[3] = Clearance in human liver microsomes; assay type: ADME, Microsome; settings: liver microsomes
Summary of the method: (§1)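 Test compound at 2 µM incubated with liver microsomes (0.5 mg protein/mL) in 50 mM potassium phosphate pH 7.4 at 37 °C. Reaction started with an NADPH-generating system (glucose-6-phosphate 3.2 mM, NADP 2.6 mM, MgCl2 6.5 mM). Six samples over 30 min, quenched in methanol with internal standard, then LC-MS/MS for substrate depletion. CLint taken from the first-order decay, normalized to protein.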

[4] = Clearance in rat liver microsomes; assay type: ADME, Microsome; settings: liver microsomes
Summary of the method: as §1

[5] = tested on: Mus musculus; test: Reversal of CP-55940-induced hypothermia in po dosed NMRI mouse assessed as rectal temperature; assay type: functional; settings: read-out: ID50 (the source's name)
Summary of the method: (§2)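 Mice housed eight per group, eight per dose, habituated at least 2 h. Test compound in 0.3% Tween 80 (10 mL/kg) given 90 min before CP 55940 (0.3 mg/kg iv, same vehicle). Body temperature read 20 min before compound, just before CP 55940, and 20 min after it.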

[6] = tested on: Mus musculus; test: Reversal of CP-55940-induced hypothermia in NMRI mouse assessed as rectal temperature at 30 mg/kg, ip; assay type: functional
Summary of the method: as §2

[7] = tested on: Rattus norvegicus; test: Reduction in body fat in po dosed diet-induced obesity Sprague-Dawley rat model; assay type: functional, organism-based
Summary of the method: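 Sprague-Dawley rats fed HFD from 3 weeks of age for 10 weeks; high responders (body weight exceeding chow controls by >2 SD) grouped n = 9. After 3 days gavage adaptation, daily oral dosing at 5:00 p.m. for 2 weeks in 7.5% gelatine/0.62% NaCl in water, 2 mL/kg. Fat and lean mass by MRI before and at end of treatment.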

[8] = tested on: Mus musculus; test: Reversal of CP-55940-induced hypothermia in NMRI mouse assessed as rectal temperature at 30 mg/kg, po; assay type: functional, organism-based; parameters: dose 30 mg/kg
Summary of the method: as §2

[9] = molecular target: Cannabinoid receptor 2 (Homo sapiens, UniProt P34972); test: Binding affinity to human CB2R
Cannabinoid receptor 2, sequence (P34972 whole entry): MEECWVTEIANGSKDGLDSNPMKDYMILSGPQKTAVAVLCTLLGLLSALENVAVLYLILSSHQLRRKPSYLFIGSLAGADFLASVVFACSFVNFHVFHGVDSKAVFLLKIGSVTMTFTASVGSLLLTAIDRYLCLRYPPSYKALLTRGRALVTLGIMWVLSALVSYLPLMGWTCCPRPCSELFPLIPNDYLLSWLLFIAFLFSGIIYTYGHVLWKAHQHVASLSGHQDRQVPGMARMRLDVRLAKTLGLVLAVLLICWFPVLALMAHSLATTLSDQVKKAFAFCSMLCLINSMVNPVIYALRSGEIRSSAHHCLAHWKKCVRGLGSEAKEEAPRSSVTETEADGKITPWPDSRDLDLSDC

T1 sequence (P21554 whole entry): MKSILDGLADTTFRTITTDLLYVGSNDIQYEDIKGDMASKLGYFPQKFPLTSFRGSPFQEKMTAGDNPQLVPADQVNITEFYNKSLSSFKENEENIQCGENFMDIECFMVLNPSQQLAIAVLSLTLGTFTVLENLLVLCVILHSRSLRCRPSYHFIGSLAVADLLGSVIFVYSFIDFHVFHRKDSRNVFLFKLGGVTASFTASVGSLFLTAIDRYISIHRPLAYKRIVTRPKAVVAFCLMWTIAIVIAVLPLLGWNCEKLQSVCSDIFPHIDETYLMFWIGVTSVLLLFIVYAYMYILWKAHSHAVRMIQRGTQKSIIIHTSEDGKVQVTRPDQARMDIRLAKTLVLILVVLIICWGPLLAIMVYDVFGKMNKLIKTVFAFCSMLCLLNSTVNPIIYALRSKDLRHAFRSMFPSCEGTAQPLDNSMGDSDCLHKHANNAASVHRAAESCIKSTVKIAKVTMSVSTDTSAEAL

O=C(c1cc2c(cc1F)OC(c1ccc(F)cc1)(c1ccc(Cl)cc1Cl)O2)N1CCOCC1 (stereo unspecified) showed a Ki [1] of 4 nM, an EC50 [2] of 11 nM and a microsomal CLint [3] of 10 µL/min/mg. It also gave a microsomal CLint [4] of 22 µL/min/mg and an ED50 [5] of 5 mg/kg.
In the case of O=C(c1ccc2c(c1)OC(c1ccccc1)(c1ccccc1)O2)N1CCCCC1, the Ki [1] is reported as 28 nM, the microsomal CLint [3] is reported as 53 µL/min/mg and the microsomal CLint [4] is reported as 673 µL/min/mg. For the same molecule, the Activity [6] was “inactive”.
N#Cc1cc2c(cc1C(=O)N1CCOCC1)OC(c1ccccc1)(c1ccccc1)O2 showed a Ki [1] of 277 nM.
In the case of Cc1c(C(=O)NN2CCCCC2)nn(-c2ccc(Cl)cc2Cl)c1-c1ccc(Cl)cc1, the Activity [7] is reported as “Active”.
With O=C(c1cc2c(cc1F)OC(c1ccc(F)cc1)(c1ccc(F)cc1)O2)N1CCCCC1 the Ki [1] was 7 nM, the EC50 [2] was 72 nM and the microsomal CLint [3] was 48 µL/min/mg. The microsomal CLint [4] was 81 µL/min/mg.
With O=C(c1cc2c(cc1F)OC(c1ccc(F)cc1F)(c1ccc(F)cc1F)O2)N1CCOCC1 the Ki [1] was 7 nM, the EC50 [2] was 4 nM and the microsomal CLint [3] was 96 µL/min/mg. The microsomal CLint [4] was 30 µL/min/mg and the ED50 [5] was 8 mg/kg.
Cc1cc2c(cc1C(=O)N1CCOCC1)OC(c1ccccc1)(c1ccccc1)O2 showed a Ki [1] of 509 nM.
Work on O=C(c1cc2c(cc1F)OC(c1ccccc1F)(c1ccc(Cl)cc1Cl)O2)N1CCOCC1 (stereo unspecified) yielded a Ki [1] of 4 nM, an EC50 [2] of 2 nM and a microsomal CLint [3] of 21 µL/min/mg. For the same molecule, the microsomal CLint [4] was 123 µL/min/mg and the ED50 [5] was 6 mg/kg.
O=C(CC(c1ccccc1)c1ccccc1)N1CC=C(c2ccc(Cl)cc2)CC1 gave a Ki [1] of 1500 nM.
In the case of O=C(c1cc2c(cc1F)OC(c1ccccc1)(c1ccccc1)O2)N1CCCCC1, the Ki [1] is reported as 11 nM, the EC50 [2] is reported as 1.2 nM and the microsomal CLint [3] is reported as 50 µL/min/mg. It also gave a microsomal CLint [4] of 486 µL/min/mg.
For Fc1ccc(C2(c3ccc(F)cc3)Oc3cc(F)c(CN4CCOCC4)cc3O2)cc1, the Ki [1] was greater than 1000 nM.
In the case of O=S(=O)(c1cc2c(cc1F)OC(c1ccc(F)cc1F)(c1ccc(F)cc1F)O2)N1CCC(F)(F)CC1, the Activity [8] is reported as “inactive”, the Ki [1] is reported as 3 nM and the EC50 [2] is reported as 3 nM. For the same molecule, the microsomal CLint [3] was 271 µL/min/mg, the microsomal CLint [4] was 287 µL/min/mg and the Activity [6] was “inactive”.
In the case of O=C(c1ccc2c(c1)OC(c1ccccc1)(c1ccccc1)O2)N1CCOCC1, the Ki [1] is reported as 50 nM and the EC50 [2] is reported as 784 nM.
O=C(c1ccc2c(c1)OC(c1ccc(F)cc1)(c1ccc(Cl)cc1Cl)O2)N1CCOCC1 (stereo unspecified) showed a Ki [1] of 30 nM, an EC50 [2] of 156 nM and a microsomal CLint [3] of 19 µL/min/mg. For the same molecule, the microsomal CLint [4] was 4 µL/min/mg.
Work on O=C(c1cc2c(cc1Br)OC(c1ccccc1)(c1ccccc1)O2)N1CCOCC1 yielded a Ki [1] of 873 nM.
With O=S(=O)(c1ccc2c(c1)OC(c1ccccc1)(c1ccccc1)O2)N1CCCCC1 the Ki [1] was 38 nM, the microsomal CLint [3] was 137 µL/min/mg and the microsomal CLint [4] was 549 µL/min/mg. The Activity [6] was “inactive”.
With O=C(c1cc2c(cn1)OC(c1ccccc1)(c1ccccc1)O2)N1CCCCC1 the Ki [1] was 13 nM.
With O=C(c1cc2c(cc1F)OC(c1ccc(F)cc1F)(c1ccc(F)cc1F)O2)N1CCC(F)(F)CC1 the Ki [1] was 6 nM, the EC50 [2] was 2 nM and the microsomal CLint [3] was 17 µL/min/mg. It also gave a microsomal CLint [4] of 5 µL/min/mg.
For O=S(=O)(c1cc2c(cc1F)OC(c1ccc(F)cc1F)(c1ccc(F)cc1F)O2)N1CCOCC1, the Activity [8] was “inactive”, the Ki [1] was 25 nM and the EC50 [2] was 11 nM. For the same molecule, the microsomal CLint [3] was 102 µL/min/mg, the microsomal CLint [4] was 149 µL/min/mg and the Activity [6] was “inactive”.
O=C(c1cc2c(cc1F)OC(c1ccccc1)(c1ccccc1)O2)N1CCOCC1 gave a Ki [1] of 15 nM, an EC50 [2] of 26 nM and a microsomal CLint [3] of 33 µL/min/mg. It also gave a microsomal CLint [4] of 272 µL/min/mg.
With O=C(c1cc2c(cc1Cl)OC(c1ccccc1)(c1ccccc1)O2)N1CCOCC1 the Ki [1] was 216 nM, the microsomal CLint [3] was 44 µL/min/mg and the microsomal CLint [4] was 388 µL/min/mg.
CCCCCn1cc(C(=O)c2ccc3ccccc3c2)c2ccc(S(C)(=O)=O)cc21 showed a Ki [1] of 110 nM.
COc1ccc(C2(c3ccc(Cl)cc3Cl)Oc3cc(F)c(C(=O)N4CCCCC4)cc3O2)cc1 (stereo unspecified) gave a Ki [1] of 2 nM, an EC50 [2] of 5 nM and a microsomal CLint [3] of 34 µL/min/mg. The microsomal CLint [4] was 88 µL/min/mg and the ED50 [5] was 8 mg/kg.
In the case of O=S(=O)(c1ccc2c(c1)OC(c1ccccc1)(c1ccccc1)O2)N1CC=C(c2ccc(F)cc2)CC1, the Ki [1] is reported as 13 nM, the Ki [9] is reported as greater than 10000 nM and the Activity [6] is reported as “inactive”.
O=C(c1cc2c(cc1F)OC(c1ccc(F)cc1)(c1ccc(F)cc1)O2)N1CCOCC1 gave a Ki [1] of 18 nM.
Molecule O=C(c1cc2c(cc1F)OC(c1ccc(F)cc1)(c1ccc(Cl)cc1Cl)O2)N1CCCCC1 (stereo unspecified) has a Ki [1] of 4 nM, an EC50 [2] of 5 nM and a microsomal CLint [3] of 31 µL/min/mg. It also gave a microsomal CLint [4] of 89 µL/min/mg.
For O=C(c1cc2c(cc1F)O[C@@](c1ccc(F)cc1)(c1ccc(Cl)cc1Cl)O2)N1CCOCC1, the Ki [1] was 35 nM.
With O=S(=O)(c1cc2c(cc1F)OC(c1ccc(F)cc1)(c1ccc(Cl)cc1Cl)O2)N1CCOCC1 (stereo unspecified) the Ki [1] was 9 nM, the EC50 [2] was 3 nM and the microsomal CLint [3] was 20 µL/min/mg. It also gave a microsomal CLint [4] of 53 µL/min/mg and an ED50 [5] of 16 mg/kg.
O=C(c1cc2c(cc1F)OC(c1ccc(F)cc1F)(c1ccc(F)cc1F)O2)N1CCCCC1 showed a Ki [1] of 1 nM, an EC50 [2] of 2 nM and a microsomal CLint [3] of 34 µL/min/mg. It also gave a microsomal CLint [4] of 122 µL/min/mg.
